These results are taken from ChEMBL document CHEMBL3593217, “Synthesis and bioactivity of a Goralatide analog with antileukemic activity” (Bioorg Med Chem, 2015).

The source made the active and inactive calls. No cut-off for these calls is given here. Peptide text beside a SMILES is read from it. * marks the point of attachment. Cbz = O=C(OCc1ccccc1)*; OBn = c1ccc(CO*)cc1; OtBu = CC(C)(C)O*; tBu = CC(C)(C)*

Data set [1] can be described thus: Chemical stability of the compound in MeOH after 7 days. It is filed as physicochemical. The conditions noted are these: 168 h. The gist of the method:
(§1)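 Peptide kept in organic solvent (DMSO, CDCl₃ or MeOH) and watched for decomposition, read at 12 h and at 7 days.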

Data set [2] deals with U-251. Kind of data set: Cytotoxicity against human U251 cells assessed as reduction of clonogenicity at 10 uM after 1 to 2 weeks by crystal violet staining. It is filed as functional, cell-based. The gist of the method: (§2)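 Clonogenic survival: 1000 cells plated per well, then grown with or without peptide for 1–2 weeks before colonies were scored. Peptide stock was 25 mM in DMSO.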

The subject of data set [3] is HEL. Kind of data set: Cytotoxicity against human HEL cells assessed as cell viability at 1 to 100 uM after 24 hrs by MTT assay. It is filed as functional, cell-based. The gist of the method:
(§3)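 Cells exposed to peptide at a range of concentrations for 24 h, with DMSO as negative control. Tetrazolium (MTS-type) viability reagent added, then 1–2 h at 37 °C. Read-out is OD at 490 nm. Run in triplicate; significance by Student's t-test against untreated and DMSO-treated cells. Peptide stock was 25 mM in DMSO, stored at −20 °C.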

For data set [4], the system named is NALM-6. Kind of data set: Cytotoxicity against human NALM6 cells assessed as cell viability at 1 to 100 uM after 24 hrs by MTT assay. It is filed as functional, cell-based. The gist of the method:
as §3
(In general: Formazan colour is commonly taken as a measure of viable cells.)

Data set [5] has as its system HL-60. Kind of data set: Cytotoxicity against human HL60 cells assessed as cell viability after 24 hrs by MTT assay. It is filed as functional, cell-based. The gist of the method: as §3
Data set [6] concerns HEK-293T. Kind of data set: Cytotoxicity against human 293T cells assessed as reduction of clonogenicity at 10 uM after 1 to 2 weeks by crystal violet staining. It is filed as cell-based. The gist of the method:
as §2

Data set [7] can be described thus: Chemical stability of the compound in CDCl3 after 7 days. It is filed as physicochemical. The conditions noted are these: 168 h. The gist of the method:
as §1

Data set [8] in a line: Chemical stability of the compound in DMSO after 7 days. Particulars: 168 h. It is filed as physicochemical. The gist of the method:
as §1

Data set [9] has as its system HUVEC. Kind of data set: Cytotoxicity against human HUVEC cells assessed as cell viability after 24 hrs by MTT assay. It is filed as cell-based. The gist of the method:
as §3

The subject of data set [10] is HL-60. Kind of data set: Cytotoxicity against human HL60 cells assessed as cell viability at 1 to 100 uM after 24 hrs by MTT assay. It is filed as functional, cell-based. The gist of the method:
as §3

A short description of data set [11]: Half life in human plasma. It is filed as ADME, cell-free.
Data set [12] can be described thus: Chemical stability of the compound in CDCl3 after 12 hrs. It is filed as physicochemical. The gist of the method: as §1
Data set [13] relates to NALM-6. The experiment in a line: Cytotoxicity against human NALM6 cells assessed as cell viability at 50 uM after 24 hrs by MTT assay. It is filed as functional, cell-based. The gist of the method:
as §3

The subject of data set [14] is HEL. Kind of data set: Cytotoxicity against human HEL cells assessed as cell viability at 50 uM after 24 hrs by MTT assay. It is filed as functional, cell-based. The gist of the method:
as §3

Data set [15] can be described thus: Chemical stability of the compound in MeOH after 12 hrs. It is filed as physicochemical. The gist of the method: as §1
Data set [16] has as its system HL-60. The experiment in a line: Cytotoxicity against human HL60 cells assessed as cell viability at 50 uM after 24 hrs by MTT assay. It is filed as functional, cell-based. The gist of the method: as §3
Data set [17] in a line: Chemical stability of the compound in DMSO after 12 hrs. It is filed as physicochemical. The gist of the method: as §1

On to `CC(=O)N[C@@H](COC(C)(C)C)C(=O)N[C@@H](CC(=O)OC(C)(C)C)C(=O)N[C@@H](CCCCNC(=O)OCc1ccccc1)C(=O)N1CCC[C@H]1C(=O)OCc1ccccc1` (Ac-S(tBu)D(OtBu)K(Cbz)P-OBn), for which the Stability entry in data set [1], in data set [7] and in [8] was “Stable” each time. Also, the result in data set [2], in [3], in data set [4] and in data set [10] was Active. In addition, the Activity result in [5] was “Dose-dependent effect”; in [6] it was “Toxic”; in [9], “Dose-dependent effect”.

In [11], `CC(=O)N[C@@H](CO)C(=O)N[C@@H](CC(=O)O)C(=O)N[C@@H](CCCCN)C(=O)N1CCC[C@H]1C(=O)O` [GORALATIDE] (Ac-SDKP-OH) registered a half-life of 4.5 min. Moreover, the Stability entry in data set [12], in [15] and in [17] was “Unstable” throughout. For the same compound, the inhibition result in [13], in data set [14] and in data set [16] was “inactive” each time.

For orientation: half-life means how long it takes for the measured level to halve. Lower therefore signals rapid decline.
